Each structure is given as a SMILES string. pIC50: −log10 of the molar value. Square brackets hold non-standard residues; d marks the D form. Peptide text beside a SMILES is read from it. Lys(Me3) = C[N+](C)(C)CCCC[C@H](N)C(=O)O

The MIC50 is the lowest concentration that inhibits either 50% of growth or 50% of the strains tested, depending on the study. As usually defined, the pIC50 is the IC50 on a negative log10 scale, so that one unit is a factor of ten. High values mean a small IC50, low ones a large IC50. The term LC50 denotes the concentration lethal to half of the exposed cells or organisms. Lower therefore signals greater toxicity. For orientation: HC50 means the concentration giving 50% haemolysis.

Data set [1] has as its system Acinetobacter baumannii. Description: Antimicrobial activity against Acinetobacter baumannii ATCC 19606 ATCC 19606 by turbidimetry. The class given is functional.
In data set [2] the test system is Leishmania donovani. Nature of the data set: Antileishmanial activity against Leishmania donovani MHOM/SD/001S-2D promastigotes after 4 hrs by MTT assay. Background: Tetrazolium dyes change colour on reduction, which living cells bring about.
Data set [3] in a line: Selectivity index, ratio of IC50 for sheep erythrocyte to LC50 for Leishmania pifanoi MHOM/VE/60/LTrod amastigotes. The essentials: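 SI = HC50/LC50. HC50 comes from sheep erythrocytes (2 × 10^7 cells/mL in Hank's, 4 h, 37 °C, hemoglobin at 550 nm, 0.1% Triton X-100 as full lysis). For LC50, L. pifanoi axenic amastigotes at 2 × 10^7/mL in Hank's + 20 mM glucose get peptide for 4 h at 32 °C. An aliquot is then regrown in complete medium for 96 h at 32 °C.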

The test system of data set [4] is Leishmania donovani. Description: Antileishmanial activity against Leishmania donovani MHOM/SD/001S-2D promastigotes after 72 hrs by MTT assay. It counts as functional, organism-based. The essentials: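 L. donovani promastigotes (strain MHOM/SD/00/1S-2D) are harvested at late exponential phase and washed in Hank's + 20 mM D-glucose, pH 7.2. They are treated with peptide at 2 × 10^7 parasites/mL for 4 h at 26 °C. A 20 μL aliquot then goes into complete medium for 72 h at 26 °C to let survivors proliferate. LC50 is 50% inhibition of proliferation. Triplicates, repeated at least twice.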

Data set [5] is described as follows: Toxicity in sheep erythrocyte assessed as hemolysis. The class given is cell-based, Ovis aries. The settings on record: sheep erythrocytes. The essentials:
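Washed sheep erythrocytes at 2 107 cells/mL in Hank's medium were exposed to peptide for 4 h at 37 °C, then spun (5 min, 4 °C). Hemoglobin in the supernatant was read at 550 nm. HC50 is the peptide concentration releasing 50% of the hemoglobin freed by 0.1% Triton X-100.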

Data set [6] is described as follows: Selectivity index, ratio of IC50 for sheep erythrocyte to LC50 for Leishmania donovani MHOM/SD/001S-2D promastigotes. In outline:
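SI = HC50/LC50. For HC50, washed sheep erythrocytes at 2 × 10^7 cells/mL in Hank's are exposed to peptide for 4 h at 37 °C. Hemoglobin in the supernatant is read at 550 nm; 0.1% Triton X-100 gives full lysis, and HC50 is 50% release.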

For data set [7], the system named is Leishmania pifanoi. Nature of the data set: Antileishmanial activity against Leishmania pifonoi MHOM/VE/60/LTrod promastigotes after 72 hrs by MTT assay. The class given is functional, organism-based.
For data set [8], the system named is Leishmania pifanoi. Description: Antileishmanial activity against Leishmania pifonoi MHOM/VE/60/LTrod amastigotes after 4 hrs by MTT assay.
Data set [9] can be described thus: Selectivity index, ratio of HC50 for sheep erythrocyte to MIC50 for Staphylococcus aureus CECT 240. The class given is functional.
In data set [10] the test system is Staphylococcus aureus. Description: Antimicrobial activity against Staphylococcus aureus CECT 240 by turbidimetry. The class given is functional.
Data set [11] can be described thus: Selectivity index, ratio of HC50 for sheep erythrocyte to MIC50 for Acinetobacter baumannii ATCC 19606 ATCC 19606. It counts as functional.

For the molecule `CC[C@H](C)[C@H](NC(=O)[C@H](CCCC[N+](C)(C)C)NC(=O)[C@H](CCCC[N+](C)(C)C)NC(=O)[C@H](Cc1ccccc1)NC(=O)[C@H](CC(C)C)NC(=O)[C@H](CCCCN)NC(=O)[C@H](Cc1c[nH]c2ccccc12)NC(=O)[C@@H](N)CCCCN)C(=O)NCC(=O)N[C@@H](C)C(=O)N[C@H](C(=O)N[C@@H](CC(C)C)C(=O)N[C@@H](CCCCN)C(=O)N[C@H](C(=O)N[C@@H](CC(C)C)C(N)=O)C(C)C)C(C)C.[Cl-].[Cl-]` (H-KWKLF[Lys(Me3)][Lys(Me3)]IGAVLKVL-NH2), the MIC50 in data set [1] turned out to be 2.6 µM; in [10], 10.7 µM. In addition, the pIC50 in data set [2] was 5.21; in data set [8] it was 5.04. Further, the “Selectivity Index” value is given as 4.9 in data set [3], 25.3 in data set [6], 12.5 in [9] and 51.5 in data set [11]. For the same molecule, the LC50 came out at 5.3 µM in [4] and 27 µM in [7]. Besides, the concentration for 50% haemolysis (HC50) in [5] stood at 134 µM.

These data come from ChEMBL document CHEMBL1212840, “Lysine N(epsilon)-trimethylation, a tool for improving the selectivity of antimicrobial peptides” (J Med Chem, 2010).
